# Test results taken from article PMC9002156 (Journal of Biomedical Research, 2022).
# Read-outs that look alike come from different tables or passages of the source.
# Tests used:
# [1] = system: CYP2C19; conditions: cited from earlier work
# [2] = Plasma concentrations in CAD patients after oral Plavix 75 mg; type: in vivo; conditions: human
# Outline: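 Venous blood (3 mL) from CAD patients was drawn into EDTA/DTT tubes before dosing and at 0.5, 1, 2, 2.5, 3, 3.5, 6, 8, 12 and 24 h after dosing. MPB (500 mmol/L stock) was added at once, then spun 16 000 g for 10 min and held at −80 °C. Read-out was LC-MS/MS on C18 at 40 °C, 0.1% formic acid:acetonitrile (1:19), 1 mL/min. Thiol metabolite was measured as derivative. Calibration used peak area with internal standard, weighted 1/x2. Mean±SD, n=3.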
# [3] = type: in vitro ADME, human; conditions: mean±SD; for Found, after three-thaw cycles / Found, at –80 °C for 45 days / Found, plasma at room temperature for 8 hours: human plasma; for Found, extract at room temperature for 8 hours / Found, extract in the auto-sampler at 4 °C for 24 hours: plasma extract
# [4] = Stability of stock solutions in acetonitrile; type: physicochemical; conditions: in acetonitrile at −20 °C
# Outline: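 Separate acetonitrile stocks were made: 10 μg/mL for each analyte and 1 mg/mL for the internal standard. They were vortexed, briefly sonicated and stored at −20 °C. Analyte stability was examined after 2 months at −20 °C. Read-out was LC-MS/MS quantification.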
# [5] = system: carboxylesterases; conditions: cited from earlier work
SMILES,"Contribution of CYP2C19 to metabolism, second step ([1]; 2-Oxo-CLP to active metabolite) [%]","Contribution of CYP2C19 to metabolism, first step ([1]; clopidogrel metabolized to 2-Oxo-CLP) [%]",Cmax [2] [ng/mL],"Found, after three-thaw cycles ([3]; added 0.2 ng/mL) [ng/mL]","Found, at –80 °C for 45 days ([3]; added 0.2 ng/mL) [ng/mL]","Found, plasma at room temperature for 8 hours ([3]; added 0.2 ng/mL) [ng/mL]","Found, after three-thaw cycles ([3]; added 10 ng/mL) [ng/mL]","Found, at –80 °C for 45 days ([3]; added 10 ng/mL) [ng/mL]","Found, plasma at room temperature for 8 hours ([3]; added 10 ng/mL) [ng/mL]","Found, extract at room temperature for 8 hours ([3]; added 0.2 ng/mL) [ng/mL]","Found, extract in the auto-sampler at 4 °C for 24 hours ([3]; added 0.2 ng/mL) [ng/mL]","Found, extract at room temperature for 8 hours ([3]; added 10 ng/mL) [ng/mL]","Found, extract in the auto-sampler at 4 °C for 24 hours ([3]; added 10 ng/mL) [ng/mL]",Time stock solutions were stable [4],Portion hydrolyzed into inactive metabolites by carboxylesterases [5]
"COC(=O)[C@H](c1ccccc1Cl)N1CCc2sccc2C1 [Clopidogrel, (+)-(S)-methyl 2-(2-chlorophenyl)-2-(6,7-dihydrothieno[3,2-c]pyridine-5(4H)-yl)acetate]",20,45,17,0.2 ± 0.0,0.2 ± 0.0,0.2 ± 0.0,10.1 ± 0.8,10.1 ± 0.2,10.4 ± 0.8,0.2 ± 0.0,0.2 ± 0.0,10.0 ± 1.4,10.0 ± 0.8,at least 2 months,approximately 85%
"CC#C[C@]1(O)CC[C@H]2[C@@H]3CCC4=CC(=O)CCC4=C3[C@@H](c3ccc(N(C)C)cc3)C[C@@]21C [IS, Mifepristone]",,,,,,,,,,,,,,at least 2 months,
